F508del corr: F508del CFTR correction, initial screen, CFBE line, single point; CFBE cells, YFP halide quenching; stimulated with forskolin plus potentiator P3; % fluorescence drop versus neutral controls; activity (quench increase), % at 7.58 µM; hit rate 0.36% among 350,000; AID 720511, 2013;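 active means mean added fluorescence quench of at least 8% versus neutral control, with both replicates also reaching 8%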;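 further: cells transiently co-express mutant CFTR-F508del with the halide-sensitive YFP; corrector assay measuring rescue of mutant channel to the surface after 24 h compound exposure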
PAX8 reporter: inhibitors of PAX8-driven TPO luciferase reporter, primary screen, RMG-I cells, single concentration. SteadyGlo, 24 h. inhibition, % at 12.6 µM. hit rate 1.2% among 360,000;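 active means mean replicate inhibition at least 60% with every replicate also reaching 60%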;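 further: luciferase light reporting Pax8 driven TPO promoter activity; plate controls were median of neutral control wells for no effect and mitoxantrone controls for full effect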
PGC1a acetyl inh: inhibitors of PGC1a acetylation signal, primary screen, cell-based, U2OS, AlphaScreen, inhibitor mode | AlphaScreen anti-acetyl-lysine; with virally co-expressed GCN5 acetyltransferase | inhibition, % at 15.6 µM | hit rate 0.17% among 350,000 | AID 651687, 2012;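 active means every replicate shows inhibition of at least 40%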;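 further: 0% = neutral control wells and 100% = positive control wells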
EWS-Fli inh: EWS/Fli-driven NR0B1 reporter inhibitors, primary screen, A673 cells, NR0B1 luciferase, luminescence, MLPCN library; hit rate 0.67% among 350,000; inhibition, % at 12.6 µM; viability-normalised;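 active means mean inhibition of at least 50% after viability correction, with every replicate also passing that limit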;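 further: firefly luciferase signal divided by Alamar Blue viability fluorescence both relative to DMSO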
HIV Env fusion: inhibitors of HIV-1 Env-driven cell-cell fusion, primary screen, HeLa-JRFL effector, CEM21 target cells, luciferase | hit rate 1.1% among 360,000 | inhibition, % at 12.3 µM | AID 651610, 2012;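 active means mean replicate inhibition score of at least 50 and every replicate individually at or above 50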;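 further: 0% = plate neutral controls and 100% = maraviroc near 300 nM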
FN deposition inh: inhibitors of fibronectin matrix deposition, primary screen, AH1F cells, Alexa488-fibronectin fluorescence, plate reader; AID 743247, 2014; AH1F fibroblasts, overnight; inhibition, % at 12.6 µM; hit rate 0.086% among 350,000;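 active means mean inhibition across replicates of 30% or more, regardless of how many single replicates reach that level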;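 further: positive control wells lacked labelled fibronectin entirely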
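Assay system: AH1F fibroblast monolayer, labelled fibronectin deposition. Amount: 10000 cells per well. Also added: labelled fibronectin 24 nM. Compound: single-point pinned compound. Incubation: cell attachment 1 h, compound and FN exposure overnight. Detection: fluorescence after three HBSS washes, excitation 485 nm, emission 525 nm. Read-out: inhibition of fibronectin deposition signal.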
An asterisk follows results filed as active; i = inactive; ? = inconclusive; / = no result given; [ ] = remark or other dose. Compounds with a hit are over-represented: about 2.3% of the library has one in this group of screens.

SMILES	F508del corr	PAX8 reporter	PGC1a acetyl inh	EWS-Fli inh	HIV Env fusion	FN deposition inh
CC(C)CC#Cc1ccc2c(c1)O[C@H](CN(C)Cc1ccccn1)[C@H](C)CN([C@@H](C)CO)S2(=O)=O	/	57	-1	18	-15[16.7 µM]	2
O=C(Nc1cccc(Cl)c1)Nc1cccc(C(=O)O)c1	1	14	-4	55*	40	5
CCCNC(=O)[C@H]1[C@H](CO)[C@H]2Cn3c(ccc(-c4cccnc4)c3=O)[C@H]2N1Cc1cocn1	1	/	10	3	/	/
CC(C)C(=O)N1CCN(c2ccc(NC(=O)c3ccc([N+](=O)[O-])o3)cc2Cl)CC1	-4	88*	30	61*	i	37*
CCC(=O)N1CCCc2cc(S(=O)(=O)N3CCN(c4ccccc4F)CC3)ccc21	2	21	/	23	41*	3
CO[C@@H]1CN(C)C(=O)c2ccc(NC(=O)c3cccc(F)c3)cc2OC[C@@H](C)N(C)C[C@@H]1C	-5	/	2	3	/	11
CC(=O)OC(C)(C)/C=C/C(=O)[C@](C)(O)C1[C@H](O)C[C@@]2(C)C3CC=C4C(C=C(O[C@@H]5O[C@H](CO)[C@@H](O)[C@H](O)[C@H]5O)C(=O)C4(C)C)[C@]3(C)C(=O)C[C@]12C (stereo partly specified)	-5	102*	/	-10	-16	24
COc1cc(C(=O)Nc2ccc3c(c2)Cc2ccccc2-3)cc(OC)c1OC	6	13	12	17	-292	-12
Cc1ccc(NC2=CC(=O)C(=O)c3ccccc32)cc1	/	9	2	/	60	-5
COc1cc(OC)cc(C(=O)N[C@H](C(=O)NCCc2c[nH]c3ccccc23)C(C)C)c1	2	20	-17	13	78*	9
CC(C)[C@H]1COCc2cn(nn2)CCC[C@@H](C)C(=O)N1	/	/	/	/	/	3
O=C(C[C@H]1CC[C@H]2[C@@H](COC[C@@H](O)CN2Cc2cc(F)ccc2F)O1)NCc1ccc(F)cc1	0	12	0	1	/	-6
COc1ccc(CCNC(=O)CCCCC(=O)NCCc2ccc(OC)cc2)cc1	2	28	-5	5	-3	-3
Cc1ncc(CO)c(/C=N/Nc2ccc(C(F)(F)F)cn2)c1O	12*	32	28	1	26	6
Cc1ccc(-c2ccc3c(c2)O[C@@H](CN(C)Cc2ccccc2)[C@@H](C)CN([C@@H](C)CO)S3(=O)=O)cc1	2	/	-6	-18	38[16.7 µM]	-16
CCOC(=O)c1ccc2nc(NC(C)=O)sc2c1	-1	-137	-6	-94	-78	-3
COC(=O)/C(=C1/Oc2cc(C)oc(=O)c2S1)C(F)(F)F	-3	/	-15	54*	/	/
C[C@H](CO)N1C[C@H](C)[C@@H](CN(C)C(=O)Nc2ccc(C(F)(F)F)cc2)OCCCC[C@H](C)Oc2ccc(NS(=O)(=O)c3ccc(F)cc3)cc2C1=O	1	?	3	-3	70*[16.7 µM]	4
COC(=O)C[C@H]1CC[C@H]2[C@H](COc3ccc(NC(=O)Nc4ccc(C#N)cc4)cc3C(=O)N2C)O1	1	4	-6	42	1[16.7 µM]	-12
C=CS(=O)(=O)c1ccc(Oc2ccc(S(=O)(=O)C=C)cc2)cc1	/	98*	/	53*	-355	22
CCOCCCNC(=S)N1CCN(c2nc(-c3ccc(F)cc3)cs2)CC1	3	5	1	12	?	6
CO[C@@H]1CN(C)C(=O)c2ccc(NC(=O)NC3CCCCC3)cc2OC[C@@H](C)N(CC2CC2)C[C@H]1C	-2	-16	-12	0	/	-1
COc1ccc(C(=O)CCN2CCc3cc(OC)c(OC)cc3C2)cc1	-2	71*	-1	-6	11	-2
O=C(C[C@H]1CC[C@@H]2[C@H](COC[C@@H](O)CN2S(=O)(=O)c2cccc(Cl)c2)O1)Nc1ccc(-c2ccccc2)cc1	8	106*	-7	-2	/	7
Cc1ccc(C(O)P(=O)(OCCC(C)C)c2ccc(N(C)C)cc2)cc1 (stereo unspecified)	-4	-4	0	5	20	8
SMILES	F508del corr	PAX8 reporter	PGC1a acetyl inh	EWS-Fli inh	HIV Env fusion	FN deposition inh
COc1cc(C(=O)NC2CCN(C)CC2)ccc1Nc1ncc2c(n1)N(C1CCCCC1)CCC(=O)N2C	-2	-212	/	76*	-61	15
Cc1ccc(N2C(=O)CC(c3ccsc3)C3=C2CC(C)(C)CC3=O)cc1 (stereo unspecified)	/	-13	-15	/	107*	-1
C[C@@H](C(=O)Nc1ccc2ccccc2c1)[C@H]1C[C@]1(C)[C@H](NC(=O)c1cccnc1)c1ccccc1	0	34	/	16	68*	-10
C[C@@H]1CCCCO[C@@H](CN(C)C(=O)Nc2ccc3c(c2)OCO3)[C@@H](C)CN([C@H](C)CO)C(=O)c2cc(NC(=O)CCCCCC(=O)Nc3ccccc3N)ccc2O1	-3	1	-1	-7	10[16.7 µM]	/
COC(=O)c1ccc(OC)c(OC2CCCC2)c1	1	-29	89*	7	6	5
COc1ccc(S(=O)(=O)Nc2ccc3c(c2)C(=O)N([C@@H](C)CO)C[C@H](C)[C@@H](CN(C)C(=O)Nc2ccc(C(F)(F)F)cc2)OCCCC[C@H](C)O3)cc1	-1	65*	9	10	24[16.7 µM]	-8
Cc1ccc(-n2cccc2C(=O)NS(=O)(=O)c2ccc(C)cc2)cc1	2	-12	2	-8	-2	-2
CC(C)Cn1c(C(C)C)nc([N+](=O)[O-])c1S(=O)(=O)c1ccc(F)cc1	/	60	2	/	40	-9
